# SENP6 block: SENP6 protease inhibition; Q9GZR1; Recombinant SENP6 catalytic domain, aminoluciferin luminescence; inhibition, % at 10 µM; 1.8% of 330,000 active;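 active means inhibition above about 50% at the single tested dose, limit read from the data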;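 further: plate controls were DMSO wells with enzyme for no effect and DMSO wells lacking enzyme for full effect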
# Platelet DG rel: modulates dense granule release in human platelets; 0.22% of 300,000 active; AID 1663; human platelet-rich plasma, SFLLRN dense granule ATP release, luminescence; inhibition, %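 (compounds screened at 7.5 µM in platelet-rich plasma)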;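 active means mean replicate score, as percent of positive control, at or above 50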
# SENP1 inh: blocks the human SENP1 SUMO protease catalytic domain; recombinant SENP1 catalytic domain, CyPet-SUMO1-YPet FRET cleavage; AID 624204; inhibition, % at 10 µM; 0.21% of 360,000 active;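 active means inhibition at least 30% at 10 µM, raw YFP signal under a set limit, fluorescence ratio 0.5 to 1.5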;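 further: 0% = enzyme with DMSO and 100% = no enzyme wells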
# Target sequence (Q9P0U3 419-644 limits assumed): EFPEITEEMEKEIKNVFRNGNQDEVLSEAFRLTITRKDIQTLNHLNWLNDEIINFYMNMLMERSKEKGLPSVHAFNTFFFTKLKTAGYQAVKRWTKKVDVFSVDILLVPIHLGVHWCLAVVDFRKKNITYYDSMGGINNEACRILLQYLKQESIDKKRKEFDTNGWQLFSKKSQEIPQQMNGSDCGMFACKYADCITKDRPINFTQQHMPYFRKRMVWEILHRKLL
#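 system = hSENP1 catalytic domain, recombinant | reagent = SFCypet-SUMO1-SFYpet substrate at 25 nM | doses = one dose per compound, 10 µM, 0.5% DMSO | incubation = enzyme reaction for 50 min at room temperature, dark | measured by = FRET, CFP and YFP emission | controls = no-enzyme low, enzyme-DMSO high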
# SENP8 block-1: inhibitors of human SENP8 protease; Q96LD8; recombinant SENP8, Nedd8 substrate fluorescence; inhibition, % at 20 µM; 0.64% of 360,000 active; AID 602440; in the data active means inhibition mostly above about 40%, no sharp cut-off; inactive means mostly below about 27%
# SENP7 block: blocks the human protease SENP7. Q9BQF6. recombinant SENP7, Z-RLRGG-aminoluciferin luminescence, 40 min. inhibition, % at 5 µM. 1.5% of 330,000 active. AID 434973;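 active means inhibition above about 50% at the single test dose, limit read from the data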;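 further: plate controls were DMSO with enzyme for no effect and no enzyme buffer wells for full effect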
# Target sequence (Q9BQF6 706-1050 limits assumed): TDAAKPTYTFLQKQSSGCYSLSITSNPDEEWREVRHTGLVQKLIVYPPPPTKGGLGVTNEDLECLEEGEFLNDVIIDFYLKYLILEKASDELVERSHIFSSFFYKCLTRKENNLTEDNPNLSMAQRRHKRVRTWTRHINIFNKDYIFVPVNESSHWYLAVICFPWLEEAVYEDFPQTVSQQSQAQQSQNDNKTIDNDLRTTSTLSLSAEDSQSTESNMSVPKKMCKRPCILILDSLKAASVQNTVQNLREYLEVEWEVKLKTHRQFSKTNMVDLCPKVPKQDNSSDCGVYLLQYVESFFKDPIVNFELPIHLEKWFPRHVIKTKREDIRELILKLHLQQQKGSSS
# SENP8 block-2: inhibitors of human SENP8 protease | inhibition, % at 10 µM | purified SENP8, Z-RLRGG-aminoluciferin cleavage, luminescence | 1.2% of 330,000 active | Q96LD8 | AID 2540; in the data active means inhibition above about 50%
# SENP8 inh conf: SENP8 (human) inhibition, single concentration confirmation; shares compounds with SENP8 block-1; inhibition, % at 25 µM; purified SENP8, Nedd8-AMC/pro-Nedd8 cleavage fluorescence, 30 min; 15% of 1,400 active; in the data active means inhibition mostly above about 39%, no sharp cut-off; inactive means mostly below about 34%
# Starred values were filed as active, the others as inactive; . = not tested or not shown. Compounds with a hit are over-represented: about 2.6% of the library has one in this group of screens.
SMILES,SENP6 block,Platelet DG rel,SENP1 inh,SENP8 block-1,SENP7 block,SENP8 block-2,SENP8 inh conf
Nc1nc(CN2CCc3ccccc3C2)nc(Nc2ccccc2)n1,4.3,-1.1,-6.3,25.0,11.9,8.8,.
O=[N+]([O-])c1nn(-c2ccc(Cl)cc2)n(O)c1=NCc1ccncc1,-19.5,-4.0,-1.8,47.0*,8.1,-3.6,31.5
CCOc1cc(/C=C2/SC(=S)N(Cc3ccccc3)C2=O)ccc1O,7.7,4.8,-38.5,7.1,1.3,4.1,.
CCN(CC(=O)Nc1ccccc1OC)C(=O)COc1ccc(C#N)cc1,.,.,-0.2,5.2,.,.,.
COc1ccc(N/C=C/c2nc(SC)nnc2C)cc1,-10.5,-2.8,-21.8,35.6*,-1.9,-6.3,36.4
COc1cc(OC)cc(C(=O)NCCN2C(=O)S/C(=C\c3cccs3)C2=O)c1,-34.7,1.9,0.6,11.8,-8.7,-17.5,.
CCn1nc(C)c(CN2CCC(Oc3ccc(C(=O)N4CCCC4)cc3)CC2)c1C,2.4,7.8,0.9,13.8,1.2,5.6,.
O=C1c2ccccc2C(=O)N1CCC#Cc1ccc2cc(CCO)oc(=O)c2c1,-1.9,.,1.5,-63.1,10.8,-3.9,.
O=C(O)COc1ccccc1/C=N/NC(=O)CSc1nnc(-c2ccc(Cl)cc2)n1C1CCCCC1,-1.1,0.4,1.7,-15.2,2.2,-3.4,.
COc1ccc(CNC(=O)Cn2ccc(N)nc2=O)cc1,-21.3,.,0.7,45.3*,-6.3,-9.2,9.0
O=C1c2ccccc2CN2C(=O)c3ccccc3CN12,-7.2,-2.3,-0.1,10.2,1.9,0.7,.
O=c1c(-c2ccc(O)cc2O)coc2cc(O)cc(O)c12,7.7,3.5,2.1,54.8*,-2.5,3.8,21.7
CCN(CC(=O)Nc1ccc2c(c1)OCCO2)C(=O)c1ccc(S(=O)(=O)N(C)C)cc1,-11.1,-2.9,0.6,12.8,-3.0,-5.8,.
CNc1nc(Oc2ccc(=O)n(C)n2)nc(N2CCOCC2)n1,10.8,3.2,1.8,43.9*,5.1,1.3,1.1
O=C(Nc1cc(Cl)ccc1Cl)c1noc2c1CCCC2,-10.5,7.0,1.7,18.8,-0.4,3.2,.
O=C(Cc1ccc2c(c1)OCO2)NN=Cc1ccc([N+](=O)[O-])o1,3.1,.,-25.6,39.4*,-0.6,-14.4,21.3
OCc1ccccc1O[C@@H]1O[C@H](CO)[C@@H](O)[C@H](O)[C@H]1O,-2.8,-1.6,2.2,48.9*,-2.7,1.7,3.2
S=c1nccc(-c2ccc3c(c2)CCO3)[nH]1,-1.2,8.0,0.1,-31.2,5.8,1.8,.
CC(C)(C)NC(=O)CN1C(=O)c2cccc3cccc1c23,.,.,-17.9,-328.1,.,.,.
CC1(C)Cc2cccc(OCC(=O)OCC(=O)Nc3cccc(S(N)(=O)=O)c3)c2O1,-14.7,3.5,2.3,40.5*,0.5,-3.6,7.5
O=c1[nH]n2c(=O)c3c([nH]c2c1N=Nc1cccc(C(F)(F)F)c1)CCCC3,4.7,2.5,3.6,56.0*,-5.7,-5.9,24.4
CC(C)(C)S(=O)N1Cc2cc(C(=O)NCc3ccc4c(c3)OCO4)nc(-c3cccc(-c4ccccc4)c3)c2[C@@H]1CCO (some centres undefined),.,.,1.0,3.6,.,.,.
O=[N+]([O-])c1ccc(N/N=C2\CC3CC=CC23)c([N+](=O)[O-])c1 (centres undefined),-10.8,-0.4,2.9,40.1*,4.3,-2.4,19.2
O=[N+]([O-])c1cc(F)c2cccnc2c1O,7.0,-6.2,3.7,52.0*,10.0,-3.0,92.5*
Cc1cccc(N2CC(C)Cn3c2nc2c3c(=O)[nH]c(=O)n2C)c1 (centres undefined),-2.0,-0.7,2.3,12.0,-7.0,0.4,.
SMILES,SENP6 block,Platelet DG rel,SENP1 inh,SENP8 block-1,SENP7 block,SENP8 block-2,SENP8 inh conf
CNc1ccc(/C=C/C(=O)c2cccc3ccccc23)cc1[N+](=O)[O-],-12.1,-4.7,6.7,47.0*,2.6,7.6,12.5
O=C(N/N=C\c1ccc([N+](=O)[O-])o1)c1cncc(Br)c1,11.0,1.7,0.7,65.8*,3.8,14.5,24.2
CCCOC(=O)c1ccc(NC(=O)c2ccccc2OC)cc1,-26.5,-6.9,1.4,2.5,-3.4,-2.8,.
COc1ccc(N=Nc2ccc(O)c3ncccc23)cc1,-10.8,0.7,2.2,27.7,-7.3,-16.7,.
CN1CCc2nc(SCC(=O)Nc3ccc(OC(F)(F)F)cc3)c(C#N)c(-c3cccs3)c2C1,28.2,3.4,26.1,44.8*,0.5,4.6,22.7
O=[N+]([O-])c1cc(C(F)(F)F)ccc1N1CCC(O)CC1,-24.3,-3.6,0.0,14.4,1.8,1.6,.
CCC(=O)Nc1ccccc1Nc1cc(C#N)c(C#N)cc1[N+](=O)[O-],-18.8,4.5,-2.2,42.4*,1.6,0.3,17.6
c1csc(-c2nnc(N3CCCCCC3)c3ccccc23)c1,-6.2,-3.1,-1.7,-21.7,-4.1,-8.8,.
COc1ccc(N(C)C(=O)Nc2ccc3c(c2)nnn3C)cc1,-25.5,-3.4,1.4,-29.7,0.5,3.6,.
Oc1ccc(C23CCCC2C2(CCCC2)c2ccc(O)cc2O3)c(O)c1 (centres undefined),-12.0,.,-1.0,9.3,-5.2,-1.1,.
O=C(Cn1c(=O)n(CCC(=O)N2CCc3ccccc3C2)c(=O)c2ccccc21)NCC1CCCO1 (centres undefined),.,-0.7,-3.9,62.5*,.,.,16.3
Cc1cc(C)nc(NNS(=O)(=O)c2ccc(F)c(Cl)c2)n1,-8.8,-7.2,3.2,35.7*,3.4,-1.5,14.0
CCNC(=O)NC(=O)C(C)Sc1nc2ccccc2n1CC(C)C (centres undefined),-0.8,1.0,0.6,42.2*,1.5,1.9,13.3
COc1ccc(C(=O)OCCCN(C)C)cc1OC,7.6,12.6,-0.3,41.2*,8.2,1.8,-7.3
O=C(c1ccc(N2CCCC2)c([N+](=O)[O-])c1)N1CCc2ccccc2C1,4.1,16.4,3.0,49.8*,-2.5,-3.7,13.4
OC[C@H]1O[C@H](OCc2ccccc2)[C@H](O[C@@H]2OC[C@@H](O)[C@H](O)[C@H]2O)[C@@H](O)[C@@H]1O,-6.5,0.9,-0.4,41.9*,-3.8,-4.2,10.8
Cn1c(Cc2ccccc2)nnc1SCC(=O)c1cccs1,18.5,0.7,1.1,40.5*,1.8,2.9,13.0
COc1cccc(CN2CC(C(=O)NCCCn3cccn3)CCC2=O)c1 (centres undefined),-1.6,4.1,-0.1,6.5,5.7,2.0,.

# Source: PubChem (several laboratories)
